Experimental data pooled from the literature.
Protocols differ between the studies behind these lines.
Target: Serine/threonine-protein kinase WNK2 (WNK2, Homo sapiens, UniProt Q9Y3S1)

The remaining binding of `CC(=O)N1CCC(c2ccc(C(=O)NC(=N)N)cc2C(F)(F)F)CC1` is reported as 98% (cell-free assay, competition with immobilised ligand; 1 µM).
The inhibition of `CCN(CC)CCNC(=O)c1c(C)[nH]c(/C=C2\C(=O)Nc3ccc(F)cc32)c1C` is reported as 3% (enzyme activity, inhibitor; 0.3 µM).
`CNC(=O)Nc1ccc2c(c1)[C@@]1(CC2)OC(=O)N(CC(=O)N(Cc2ccc(F)cc2)[C@@H](C)C(F)(F)F)C1=O` gave a remaining binding of 59% (cell-free assay, competition with immobilised ligand; 1 µM).
`Cc1ccc(NC(=O)c2ccc(C)c(C(F)(F)F)c2)cc1C#Cc1nn(C2CCC(O)CC2)c2ncnc(N)c12` (stereo not drawn) has a remaining signal of 105% (cell-free assay; 10 µM).
`N#CCCc1ccc2c(c1)-c1[nH]c3ccc([N+](=O)[O-])cc3c1CC(=O)N2` gave a remaining signal of 112% (cell-free assay; 0.5 µM).
`Nc1ncnc2occ(-c3ccc(NC(=O)Nc4cc(C(F)(F)F)ccc4F)cc3)c12` has a remaining signal of 65% (cell-free assay, inhibitor; 20 µM).
`Cc1cnc(NC2CCOCC2)nc1-n1cnc(C(=O)NC(CN)c2cc(F)cc(Cl)c2)c1` (stereo not drawn) gave a remaining activity of 85% (enzyme activity, inhibitor, radiometric; 1 µM).
For `O=C(Nc1cnc(Oc2ccc(F)cc2)nc1)N1CCc2ncccc2[C@@H]1c1ccc(F)cc1`, the remaining binding was 79% (cell-free assay, competition with immobilised ligand; 1 µM).
`CC(C)(C)c1nc2c(s1)c1nc(N)ncc1c1ccc(NS(=O)(=O)c3c(F)cccc3F)c(F)c12` gave a remaining activity of 101% (enzyme activity, inhibitor, radiometric; 1 µM).
`CO[C@@H](C)c1c(Nc2ccc([C@@H](N(C)C(=O)C3CCS(=O)(=O)CC3)C(F)(F)F)cc2)cnc2cc(Cl)nn12` has a remaining binding of 100% (cell-free assay, competition with immobilised ligand; 1 µM).
For `CN(c1nccc(-c2cnn3ncccc23)n1)C1CC1`, the remaining binding was 100% (binding; 1 µM).
`O=C(Nc1cnn(-c2csc(C(=O)NC3COC3)c2)c1)Nc1c(F)cccc1Cl` gave a remaining activity of 91.9% (enzyme activity, inhibitor; 5 µM).
`Cc1ccc(Nc2nccc(N(C)c3ccc4c(C)n(C)nc4c3)n2)cc1S(N)(=O)=O` gave an inhibition of 2% (enzyme activity, inhibitor; 0.3 µM).
`COc1cc(Cl)c(C(=O)N[C@@H](CN[C@H]2CC[C@@H](N)CC2)Cc2ccc(C#N)cc2)cc1-c1ccc(CN[C@H](C)c2ccc(C)cc2)o1` gave a remaining activity of 101% (enzyme activity, inhibitor; 1 µM).
`COc1cccc(CNC(=O)c2nc3scc(COCc4ccc(C(=O)O)cc4)c3c(=O)[nH]2)c1` gave a remaining binding of 54.2% (cell-free assay, competition with immobilised ligand; 1 µM).
`Cc1sc(C(=O)NC2COC2)cc1-n1cc(NC(=O)Nc2c(F)cccc2Cl)cn1` gave a remaining activity of 91.1% (enzyme activity, inhibitor; 10 µM).
The remaining binding of `O=C(O)[C@@H]1[C@@H](Cn2nnc3ccccc3c2=O)CC[C@H]1C(=O)c1ccc(OCCC2CCOCC2)cc1` is reported as 82% (cell-free assay, competition with immobilised ligand; 1 µM).
For `CNC(=O)c1cc(Oc2ccc(NC(=O)Nc3ccc(Cl)c(C(F)(F)F)c3)cc2)ccn1`, the inhibition was 1% (enzyme activity, inhibitor; 0.3 µM).
